{
  "source": "paper PMC4400215",
  "about": "(Antiviral therapy, 2014)",
  "key": {"HCV [1]": {"system": "HCV", "details": "monotherapy, doses of 200 and 500 mg/day; cited from earlier work"}, "HCV [2]": {"system": "HCV", "experiment": "Varying effectiveness", "type": "in vivo, Hepatitis C virus", "details": "VE model", "procedure,_shortened": "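Standard viral kinetic model with constant target cells, fitted to log10 viral load only, without PK data. Effectiveness = Dose/(ED50+Dose)·(1−e^(−kt)), where Dose is the total daily amount. Population mixed-effects fit by maximum likelihood. Per-patient effectiveness was averaged over days 0–2 and 0–14, then over each cohort. First-phase decline = −log10(1−ε).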"}, "HCV genotype 1 [3]": {"system": "HCV genotype 1", "type": "in vivo, Hepatitis C virus", "details": "14 days", "procedure,_shortened": "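Reanalysed phase 1 data. Chronically infected patients were randomised 8:2 to oral test compound or placebo for 14 days, and placebo recipients were excluded. HCV RNA was measured in blood drawn at 0, 2, 4, 6, 8, 12, 16, 24, 26, 28, 30, 48 and 52 h, on days 6 and 8 pre- and post-dose, and on day 13.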"}, "[4]": {"experiment": "Two-compartment population PK model fitted to danoprevir plasma concentrations", "type": "in vivo, patients"}, "HCV [5]": {"system": "HCV", "experiment": "PK/VK model fitted to HCV RNA kinetics during danoprevir monotherapy", "type": "in vivo, Hepatitis C virus", "details": "for minimal effectiveness: at Cmin"}, "HCV [6]": {"system": "HCV", "details": "in combination with mericitabine, 14 days, no viral breakthrough; cited from earlier work"}, "HCV [7]": {"system": "HCV", "details": "200 mg tid, multiscale model; cited from earlier work"}, "HCV genotype 1 [8]": {"system": "HCV genotype 1", "details": "cited from earlier work"}, "[9]": {"details": "Cohort 5: 300 mg bid, non-responder"}, "[10]": {"details": "PK/VK model, Cohort 1: 100 mg bid, TN"}, "[11]": {"details": "PK/VK model, Cohort 2: 100 mg tid, TN"}, "[12]": {"details": "PK/VK model, Cohort 3: 200 mg bid, TN"}, "[13]": {"details": "PK/VK model, Cohort 4: 200 mg tid, TN"}, "[14]": {"details": "PK/VK model, Cohort 5: 300 mg bid, non-responder"}, "[15]": {"details": "after first intake, 100 mg bid dose"}},
  "note": "Several values for one entry are separate records, joined by “and”; a condition that tells them apart may be missing. Equal entries are not always repeated. Where two headings read alike, the source gives them in different places.",
  "data": [
    {"smiles": "COc1ccc2c(O[C@@H]3C[C@H]4C(=O)N[C@]5(C(=O)O)C[C@H]5/C=C\\CCCCC[C@H](NC(=O)OC5CCCC5)C(=O)N4C3)cc(-c3csc(NC(C)C)n3)nc2c1", "note": "[ciluprevir]", "values": [
      {"measurement": "δ (second phase decline)", "setting": "HCV [1]", "value": "0.22 to 0.36", "unit": "day⁻¹"}
    ]},
    {"smiles": "CC(C)(C)OC(=O)N[C@H]1CCCCC/C=C\\[C@@H]2C[C@@]2(C(=O)NS(=O)(=O)C2CC2)NC(=O)[C@@H]2C[C@@H](OC(=O)N3Cc4cccc(F)c4C3)CN2C1=O", "note": "[danoprevir]", "values": [
      {"measurement": "Average effectiveness over the first 2 days of dosing ε2", "setting": "HCV [2]; Cohort 1: 100 mg bid, TN", "value": 0.973},
      {"measurement": "Average effectiveness over the full 14-day dosing period ε14", "setting": "HCV [2]; Cohort 1: 100 mg bid, TN", "value": 0.976},
      {"measurement": "Predicted first-phase log decline, i.e. −log10(1−ε2)", "setting": "HCV [2]; Cohort 1: 100 mg bid, TN", "value": 1.57, "unit": "log10"},
      {"measurement": "Average effectiveness over the first 2 days of dosing ε2", "setting": "HCV [2]; Cohort 2: 100 mg tid, TN", "value": 0.982},
      {"measurement": "Average effectiveness over the full 14-day dosing period ε14", "setting": "HCV [2]; Cohort 2: 100 mg tid, TN", "value": 0.984},
      {"measurement": "Predicted first-phase log decline, i.e. −log10(1−ε2)", "setting": "HCV [2]; Cohort 2: 100 mg tid, TN", "value": 1.74, "unit": "log10"},
      {"measurement": "Average effectiveness over the first 2 days of dosing ε2", "setting": "HCV [2]; Cohort 3: 200 mg bid, TN", "value": 0.985},
      {"measurement": "Average effectiveness over the full 14-day dosing period ε14", "setting": "HCV [2]; Cohort 3: 200 mg bid, TN", "value": 0.988},
      {"measurement": "Predicted first-phase log decline, i.e. −log10(1−ε2)", "setting": "HCV [2]; Cohort 3: 200 mg bid, TN", "value": 1.82, "unit": "log10"},
      {"measurement": "Average effectiveness over the first 2 days of dosing ε2", "setting": "HCV [2]; Cohort 4: 200 mg tid, TN", "value": 0.990},
      {"measurement": "Average effectiveness over the full 14-day dosing period ε14", "setting": "HCV [2]; Cohort 4: 200 mg tid, TN", "value": 0.992},
      {"measurement": "Predicted first-phase log decline, i.e. −log10(1−ε2)", "setting": "HCV [2]; Cohort 4: 200 mg tid, TN", "value": 2.00, "unit": "log10"},
      {"measurement": "Average effectiveness over the first 2 days of dosing ε2", "setting": "HCV [2]; [9]", "value": 0.990},
      {"measurement": "Average effectiveness over the full 14-day dosing period ε14", "setting": "HCV [2]; [9]", "value": 0.992},
      {"measurement": "Predicted first-phase log decline, i.e. −log10(1−ε2)", "setting": "HCV [2]; [9]", "value": 2.00, "unit": "log10"},
      {"measurement": "ED50 (daily dose leading to 50% of the maximal effectiveness)", "setting": "HCV [2]; estimate±standard error", "value": "4.85 ± 1.4", "unit": "mg/day"},
      {"measurement": "k (rate constant for effectiveness increase)", "setting": "HCV [2]; estimate±standard error", "value": "29.1 ± 13.0 day⁻¹ and 29.1 ± 13 day⁻¹"},
      {"measurement": "δ (loss rate of infected cells)", "setting": "HCV [2]; estimate±standard error", "value": "0.184 ± 0.03", "unit": "day⁻¹"},
      {"measurement": "final population effectiveness", "setting": "HCV [2]; highest dose given to treatment-naïve patients (cohort 4)", "value": 0.992},
      {"measurement": "final population effectiveness", "setting": "HCV [2]; lowest dose (cohort 1)", "value": 0.976},
      {"measurement": "Total viral decline (median)", "setting": "HCV genotype 1 [3]; Cohort 1: 100 mg bid, treatment-naïve", "value": 2.0, "unit": "Log10 IU/mL"},
      {"measurement": "Total viral decline (median)", "setting": "HCV genotype 1 [3]; Cohort 2: 100 mg tid, TN", "value": 2.7, "unit": "Log10 IU/mL"},
      {"measurement": "Total viral decline (median)", "setting": "HCV genotype 1 [3]; Cohort 4: 200 mg tid, TN", "value": 3.9, "unit": "Log10 IU/mL"},
      {"measurement": "Total viral decline (median)", "setting": "HCV genotype 1 [3]; [9]", "value": 2.7, "unit": "Log10 IU/mL"},
      {"measurement": "Cmax", "setting": "[4]; human, plasma, oral", "value": "2.67 to 589", "unit": "ng/mL"},
      {"measurement": "Vd/F", "setting": "[4]; human, plasma, oral", "value": "2100 ± 360", "unit": "L"},
      {"measurement": "k el", "setting": "[4]; human, plasma, oral", "value": 0.000283, "unit": "s⁻¹"},
      {"measurement": "k21 (backward rate constant between compartments)", "setting": "[4]; population estimate±standard error, all cohorts", "value": "0.81 h⁻¹ and 0.81 ± 0.17 h⁻¹"},
      {"measurement": "Tlag (post-dose lag-time)", "setting": "[4]; population estimate±standard error, all cohorts, oral", "value": "0.50 h and 0.50 ± 0.057 h"},
      {"measurement": "Tk0 (time over which danoprevir is absorbed)", "setting": "[4]; population estimate±standard error, all cohorts, zero-order absorption", "value": "0.58 h and 0.58 ± 0.13 h"},
      {"measurement": "final effectiveness in blocking viral production", "setting": "HCV [5]; 200 mg tid", "value": 99.4, "unit": "%"},
      {"measurement": "Average effectiveness over the first 2 days of dosing ε2", "setting": "HCV [5]; [10]", "value": 0.946},
      {"measurement": "Average effectiveness over the full 14-day dosing period ε14", "setting": "HCV [5]; [10]", "value": "0.95 and 0.953"},
      {"measurement": "Predicted first-phase log decline, i.e. −log10(1−ε2)", "setting": "HCV [5]; [10]", "value": 1.27, "unit": "log10"},
      {"measurement": "Average effectiveness over the first 2 days of dosing ε2", "setting": "HCV [5]; [11]", "value": 0.981},
      {"measurement": "Average effectiveness over the full 14-day dosing period ε14", "setting": "HCV [5]; [11]", "value": 0.990},
      {"measurement": "Predicted first-phase log decline, i.e. −log10(1−ε2)", "setting": "HCV [5]; [11]", "value": 1.72, "unit": "log10"},
      {"measurement": "Average effectiveness over the first 2 days of dosing ε2", "setting": "HCV [5]; [12]", "value": 0.966},
      {"measurement": "Average effectiveness over the full 14-day dosing period ε14", "setting": "HCV [5]; [12]", "value": 0.974},
      {"measurement": "Predicted first-phase log decline, i.e. −log10(1−ε2)", "setting": "HCV [5]; [12]", "value": 1.47, "unit": "log10"},
      {"measurement": "Average effectiveness over the first 2 days of dosing ε2", "setting": "HCV [5]; [13]", "value": 0.985},
      {"measurement": "Average effectiveness over the full 14-day dosing period ε14", "setting": "HCV [5]; [13]", "value": 0.994},
      {"measurement": "Predicted first-phase log decline, i.e. −log10(1−ε2)", "setting": "HCV [5]; [13]", "value": 1.83, "unit": "log10"},
      {"measurement": "Average effectiveness over the first 2 days of dosing ε2", "setting": "HCV [5]; [14]", "value": 0.974},
      {"measurement": "Average effectiveness over the full 14-day dosing period ε14", "setting": "HCV [5]; [14]", "value": 0.982},
      {"measurement": "Predicted first-phase log decline, i.e. −log10(1−ε2)", "setting": "HCV [5]; [14]", "value": 1.58, "unit": "log10"},
      {"measurement": "minimal effectiveness", "setting": "HCV [5]; PK/VK model, cohort 1 (lowest dose)", "value": 0.706},
      {"measurement": "minimal effectiveness", "setting": "HCV [5]; PK/VK model, cohort 4 (highest dose)", "value": 0.877},
      {"measurement": "EC50 (plasma concentration at which effectiveness is 0.5 times its maximum)", "setting": "HCV [5]; PK/VK model, in vivo, h=1, population estimate±standard error", "value": "0.0082 ± 0.0024", "unit": "ng/mL"},
      {"measurement": "δ (loss rate of infected cells, slope of second phase decline)", "setting": "HCV [5]; PK/VK model, population estimate±standard error, all cohorts", "value": "0.18 day⁻¹ and 0.18 ± 0.024 day⁻¹"},
      {"measurement": "time to reach 95% of final effectiveness", "setting": "HCV [5]; [15]", "value": "≤ 30", "unit": "min"},
      {"measurement": "time to reach 99% of final effectiveness", "setting": "HCV [5]; [15]", "value": "≤ 36", "unit": "min"},
      {"measurement": "patients showing a rapid second phase (δ > 0.3 d^−1)", "setting": "HCV [5]; all cohorts", "value": 30, "unit": "%"},
      {"measurement": "time to reach 99% of the final effectiveness", "setting": "HCV [5]; model prediction, all doses", "value": "less than 1 hr"},
      {"measurement": "viral RNA decline", "setting": "HCV [6]", "value": 5, "unit": "logs"},
      {"measurement": "effectiveness in blocking intracellular replication", "setting": "HCV [7]", "value": 99.2, "unit": "%"},
      {"measurement": "enhancement of viral RNA degradation", "setting": "HCV [7]", "value": "about 5 fold"},
      {"measurement": "mean effectiveness on viral secretion", "setting": "HCV [7]", "value": 56, "unit": "%"},
      {"measurement": "cure rates", "setting": "HCV genotype 1 [8]; genotype 1, with IFN and ribavirin, boosted with ritonavir", "value": "up to 93%"},
      {"measurement": "cure rates", "setting": "HCV genotype 1 [8]; patients infected with genotype 1, in combination with IFN and ribavirin", "value": "up to 85%"}
    ]}
  ]
}
